Tests used:
[1] = test system: Mycobacterium tuberculosis; experiment: Antimycobacterial activity against Mycobacterium tuberculosis H37Rv infected Swiss mouse assessed as reduction of bacterial count in lungs at 50 mg/kg 5 times weekly for 4 weeks; type: functional
Method in brief: (§1)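 Nonestablished infection model in mice. Oral dosing began the day after inoculation, given 5 times per week for 4 weeks; one 12.5 mg/kg group was dosed once weekly. Mice were killed on day 28 and lung and spleen CFU counted, with untreated controls taken at day 1. Means ± SD; pairwise comparisons by Bonferroni's method.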

[2] = test system: Mycobacterium tuberculosis; experiment: Antimycobacterial activity against Mycobacterium tuberculosis H37Rv infected Swiss mouse assessed as reduction of bacterial count in lungs at 75 mg/kg 5 times weekly for 4 weeks; type: functional; method in brief: as §1
[3] = test system: Mycobacterium tuberculosis; experiment: Antimycobacterial activity against Mycobacterium tuberculosis H37Rv infected Swiss mouse assessed as reduction of bacterial count in spleen at 50 mg/kg 5 times weekly for 4 weeks; type: functional; method in brief: as §1
[4] = test system: Mycobacterium tuberculosis; experiment: Antimycobacterial activity against Mycobacterium tuberculosis H37Rv infected Swiss mouse assessed as spleen weight at 75 mg/kg 5 times weekly for 4 weeks; type: functional
[5] = test system: Mycobacterium tuberculosis; experiment: Antimycobacterial activity against Mycobacterium tuberculosis H37Rv infected Swiss mouse assessed as spleen weight at 100 mg/kg 5 times weekly for 4 weeks; type: functional
[6] = test system: Mycobacterium tuberculosis; experiment: Antimycobacterial activity against Mycobacterium tuberculosis H37Rv infected Swiss mouse assessed as reduction of bacterial count in lungs at 100 mg/kg 5 times weekly for 4 weeks; type: functional; method in brief: as §1
[7] = test system: Mycobacterium tuberculosis; experiment: Antimycobacterial activity against Mycobacterium tuberculosis H37Rv infected Swiss mouse assessed as reduction of bacterial count in spleen at 75 mg/kg 5 times weekly for 4 weeks; type: functional; method in brief: as §1
[8] = test system: Mycobacterium tuberculosis; experiment: Antimycobacterial activity against Mycobacterium tuberculosis H37Rv infected Swiss mouse assessed as reduction of bacterial count in spleen at 100 mg/kg 5 times weekly for 4 weeks; type: functional; method in brief: as §1
[9] = test system: Mycobacterium tuberculosis; experiment: Antimycobacterial activity against Mycobacterium tuberculosis H37Rv infected Swiss mouse assessed as spleen weight at 50 mg/kg 5 times weekly for 4 weeks; type: functional
Mus musculus [10] = experiment: Toxicity in Mycobacterium tuberculosis H37Rv infected Swiss mouse at 75 mg/kg 5 times weekly for 4 weeks; type: organism-based; parameters: dose 75 mg/kg; conditions: in vivo, 672 h
Mus musculus [11] = experiment: Toxicity in Mycobacterium tuberculosis H37Rv infected Swiss mouse at 25 mg/kg 5 times weekly for 4 weeks; type: organism-based; parameters: dose 25 mg/kg; conditions: in vivo, 672 h
Mus musculus [12] = experiment: Toxicity in Mycobacterium tuberculosis H37Rv infected Swiss mouse at 100 mg/kg 5 times weekly for 4 weeks; type: organism-based; parameters: dose 100 mg/kg; conditions: in vivo, 672 h
Mus musculus [13] = experiment: Toxicity in Mycobacterium tuberculosis H37Rv infected Swiss mouse at 50 mg/kg 5 times weekly for 4 weeks; type: organism-based; parameters: dose 50 mg/kg; conditions: in vivo, 672 h
Mus musculus [14] = experiment: Toxicity in Mycobacterium tuberculosis H37Rv infected Swiss mouse at 12.5 mg/kg 5 times weekly for 4 weeks; type: organism-based; parameters: dose 12.5 mg/kg; conditions: in vivo, 672 h
[15] = test system: Mycobacterium tuberculosis; experiment: Antimycobacterial activity against Mycobacterium tuberculosis H37Rv infected Swiss mouse assessed as reduction of bacterial count in lungs at 10 mg/kg after 12 days infection weekly 5 times for 1 month; type: functional
Method in brief: (§2)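 Established infection model in mice. Treatment started 12 to 14 days after inoculation, given 5 times per week. Mice were killed on day 12 just before treatment, on day 42 (1 month of therapy) and on day 70 (2 months), and lung CFU counted. Means ± SD; pairwise comparisons by Bonferroni's method.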

Plasma = experiment: Drug level in human plasma; type: ADME, cell-free
[16] = test system: Mycobacterium tuberculosis; experiment: Antimycobacterial activity against Mycobacterium tuberculosis H37Rv infected Swiss mouse assessed as spleen weight at 10 mg/kg after 12 days infection weekly 5 times for 1 month; type: functional
[17] = test system: Mycobacterium tuberculosis; experiment: Antimycobacterial activity against Mycobacterium tuberculosis H37Rv infected Swiss mouse assessed as reduction of bacterial count in spleen at 10 mg/kg after 12 days infection weekly 5 times for 1 month; type: functional
[18] = test system: Mycobacterium tuberculosis; experiment: Antimycobacterial activity against Mycobacterium tuberculosis H37Rv infected Swiss mouse assessed as reduction of bacterial count in lungs at 10 mg/kg after 12 days of infection weekly 5 times for 8 weeks; type: functional; method in brief: as §2
[19] = test system: Mycobacterium tuberculosis; experiment: Antimycobacterial activity against Mycobacterium tuberculosis H37Rv infected Swiss mouse assessed as spleen weight at 10 mg/kg after 12 days of infection weekly 5 times for 8 weeks; type: functional
[20] = test system: Mycobacterium tuberculosis; experiment: Antimycobacterial activity against Mycobacterium tuberculosis H37Rv infected Swiss mouse assessed as reduction of bacterial count in lungs at 25 mg/kg 5 times weekly for 4 weeks; type: functional; method in brief: as §1
[21] = test system: Mycobacterium tuberculosis; experiment: Antimycobacterial activity against Mycobacterium tuberculosis H37Rv infected Swiss mouse assessed as reduction of bacterial count in spleen at 25 mg/kg 5 times weekly for 4 weeks; type: functional; method in brief: as §1
[22] = test system: Mycobacterium tuberculosis; experiment: Antimycobacterial activity against Mycobacterium tuberculosis H37Rv infected Swiss mouse assessed as spleen weight at 25 mg/kg 5 times weekly for 4 weeks; type: functional

| Structure (SMILES) | log10cfu [1] | log10cfu [2] | log10cfu [3] | Activity [4] [mg] | Activity [5] [mg] | log10cfu [6] | log10cfu [7] | log10cfu [8] | Activity [9] [mg] | further results |
| --- | --- | --- | --- | --- | --- | --- | --- | --- | --- | --- |
| COc1nc2ccc(Br)cc2cc1[C@@H](c1ccccc1)[C@@](O)(CCN(C)C)c1cccc(F)c1 | 5.2 | 4.32 | 4.68 | 197 | 206 | 3.63 | 4.04 | 3.63 | 278 |  |
| COc1nc2ccc(Br)cc2cc1[C@@H](c1ccccc1)[C@@](O)(CCN(C)C)c1ccccc1 | 6.4 | 6.03 | 5.78 | 390 | 424 | 6.1 | 5.72 | 5.68 | 410 | Activity (Mus musculus [10]): Non-toxic; Activity (Mus musculus [11]): Non-toxic; Activity (Mus musculus [12]): Non-toxic; Activity (Mus musculus [13]): Non-toxic; Activity (Mus musculus [14]): Non-toxic |
| CO[C@H]1/C=C/O[C@@]2(C)Oc3c(C)c(O)c4c(O)c(c(/C=N/N5CCN(C)CC5)c(O)c4c3C2=O)NC(=O)/C(C)=C\C=C\[C@H](C)[C@H](O)[C@@H](C)[C@@H](O)[C@@H](C)[C@H](OC(C)=O)[C@@H]1C [RIFAMPIN] |  |  |  |  |  |  |  |  |  | log10cfu [15]: 4.05; Drug uptake (Plasma): < 0.001 µg/mL; Activity [16]: 466 mg; log10cfu [17]: 4.72; log10cfu [18]: 1.89; Activity [19]: 391 mg |
| NNC(=O)c1ccncc1 [ISONIAZID] |  |  |  |  |  |  |  |  |  | log10cfu [20]: 1.75 mg; log10cfu [21]: 3.05 mg; Activity [22]: 185 mg |

Source: ChEMBL document CHEMBL1143400, “A diarylquinoline drug active on the ATP synthase of Mycobacterium tuberculosis” (Science, 2005)
